Laboratory results from ChEMBL document CHEMBL3734675, “Synthesis, antimycobacterial and antibacterial activity of fluoroquinolone derivatives containing an 3-alkoxyimino-4-(cyclopropylanimo)methylpyrrolidine moiety” (2015).
Values after ≈ are worked out from the molar mass of the structure shown.

What was measured:
Type in all cases: functional
Klebsiella pneumoniae [1] = experiment: Antibacterial activity against Klebsiella pneumoniae 14-2 after 18 to 24 hrs by two-fold serial dilution method
How it was run: (§1)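 Twofold serial dilution in agar media against Gram-positive and Gram-negative strains. Plates incubated at 35 °C for 18–24 h. MIC read as the lowest compound concentration giving complete inhibition of bacterial growth.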

[2] = system: Mycobacterium tuberculosis; experiment: Antimycobacterial activity against Mycobacterium tuberculosis H37Rv ATCC 27294 incubated for 7 days by microplate Alamar Blue assay; details: H37Rv ATCC 27294, 168 h
How it was run: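 Fluorescence read-out. MIC is the lowest concentration that reduces fluorescence by at least 90% relative to the mean of replicate bacterium-only controls. Isoniazid and rifampicin were included as reference drugs.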

Pseudomonas aeruginosa [3] = experiment: Antibacterial activity against Pseudomonas aeruginosa 14-9 after 18 to 24 hrs by two-fold serial dilution method; how it was run: as §1
Pseudomonas aeruginosa [4] = experiment: Antibacterial activity against Pseudomonas aeruginosa 14-15 after 18 to 24 hrs by two-fold serial dilution method; how it was run: as §1
Enterococcus faecium [5] = experiment: Antibacterial activity against Enterococcus faecium 14-6 after 18 to 24 hrs by two-fold serial dilution method; how it was run: as §1
Staphylococcus aureus [6] = experiment: Antibacterial activity against Staphylococcus aureus CMCC 26003 after 18 to 24 hrs by two-fold serial dilution method; how it was run: as §1
Escherichia coli [7] = experiment: Antibacterial activity against extended-spectrum beta-lactamase producing Escherichia coli 14-1 after 18 to 24 hrs by two-fold serial dilution method; how it was run: as §1
Enterococcus faecium [8] = experiment: Antibacterial activity against Enterococcus faecium 14-2 after 18 to 24 hrs by two-fold serial dilution method; how it was run: as §1
[9] = system: Staphylococcus epidermidis; experiment: Antibacterial activity against methicillin-resistant Staphylococcus epidermidis 14-21 after 18 to 24 hrs by two-fold serial dilution method
How it was run: (§2)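 Agar media, standard twofold serial dilution. MIC is the lowest concentration giving complete inhibition of bacterial growth after incubation at 35 °C for 18–24 h. Ciprofloxacin and levofloxacin were run as comparators.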

Klebsiella pneumoniae [10] = experiment: Antibacterial activity against Klebsiella pneumoniae 14-1 after 18 to 24 hrs by two-fold serial dilution method; how it was run: as §1
Klebsiella pneumoniae [11] = experiment: Antibacterial activity against Klebsiella pneumoniae 14-3 after 18 to 24 hrs by two-fold serial dilution method; how it was run: as §1
Staphylococcus aureus [12] = experiment: Antibacterial activity against methicillin-sensitive Staphylococcus aureus 14-1 after 18 to 24 hrs by two-fold serial dilution method; how it was run: as §1
Escherichia coli [13] = experiment: Antibacterial activity against Escherichia coli 14-1 after 18 to 24 hrs by two-fold serial dilution method; how it was run: as §1
Enterococcus faecium [14] = experiment: Antibacterial activity against Enterococcus faecium 14-5 after 18 to 24 hrs by two-fold serial dilution method; how it was run: as §1
Staphylococcus aureus [15] = experiment: Antibacterial activity against methicillin-resistant Staphylococcus aureus 14-5 after 18 to 24 hrs by two-fold serial dilution method; how it was run: as §2
Escherichia coli [16] = experiment: Antibacterial activity against Escherichia coli 14-2 after 18 to 24 hrs by two-fold serial dilution method; how it was run: as §1
Streptococcus pneumoniae = experiment: Antibacterial activity against methicillin-resistant Streptococcus pneumoniae ATCC 19615 after 18 to 24 hrs by two-fold serial dilution method; how it was run: as §2
Staphylococcus aureus [17] = experiment: Antibacterial activity against methicillin-sensitive Staphylococcus aureus 14-3 after 18 to 24 hrs by two-fold serial dilution method; how it was run: as §1
Escherichia coli [18] = experiment: Antibacterial activity against Escherichia coli ATCC 25922 after 18 to 24 hrs by two-fold serial dilution method; how it was run: as §1
Staphylococcus aureus [19] = experiment: Antibacterial activity against methicillin-sensitive Staphylococcus aureus 14-4 after 18 to 24 hrs by two-fold serial dilution method; how it was run: as §1
Klebsiella pneumoniae [20] = experiment: Antibacterial activity against extended-spectrum beta-lactamase producing Klebsiella pneumoniae 14-19 after 18 to 24 hrs by two-fold serial dilution method; how it was run: as §1
Pseudomonas aeruginosa [21] = experiment: Antibacterial activity against Pseudomonas aeruginosa 14-16 after 18 to 24 hrs by two-fold serial dilution method; how it was run: as §1
[22] = system: Staphylococcus epidermidis; experiment: Antibacterial activity against methicillin-resistant Staphylococcus epidermidis 14-22 after 18 to 24 hrs by two-fold serial dilution method; how it was run: as §2
Pseudomonas aeruginosa [23] = experiment: Antibacterial activity against Pseudomonas aeruginosa 14-14 after 18 to 24 hrs by two-fold serial dilution method; how it was run: as §1
Pseudomonas aeruginosa [24] = experiment: Antibacterial activity against Pseudomonas aeruginosa ATCC 27853 after 18 to 24 hrs by two-fold serial dilution method; how it was run: as §1
Klebsiella pneumoniae [25] = experiment: Antibacterial activity against Klebsiella pneumoniae 14-4 after 18 to 24 hrs by two-fold serial dilution method; how it was run: as §1
Escherichia coli [26] = experiment: Antibacterial activity against extended-spectrum beta-lactamase producing Escherichia coli 14-2 after 18 to 24 hrs by two-fold serial dilution method; how it was run: as §1
[27] = system: Staphylococcus epidermidis; experiment: Antibacterial activity against methicillin-resistant Staphylococcus epidermidis 14-39 after 18 to 24 hrs by two-fold serial dilution method; how it was run: as §2
[28] = system: Staphylococcus epidermidis; experiment: Antibacterial activity against methicillin-sensitive Staphylococcus epidermidis 14-2 after 18 to 24 hrs by two-fold serial dilution method; how it was run: as §1
Staphylococcus aureus [29] = experiment: Antibacterial activity against methicillin-resistant Staphylococcus aureus 14-4 after 18 to 24 hrs by two-fold serial dilution method; how it was run: as §2
Enterococcus faecalis [30] = experiment: Antibacterial activity against Enterococcus faecalis 14-2 after 18 to 24 hrs by two-fold serial dilution method; how it was run: as §1
Enterococcus faecalis [31] = experiment: Antibacterial activity against Enterococcus faecalis 14-1 after 18 to 24 hrs by two-fold serial dilution method; how it was run: as §1
Klebsiella pneumoniae [32] = experiment: Antibacterial activity against extended-spectrum beta-lactamase producing Klebsiella pneumoniae 14-18 after 18 to 24 hrs by two-fold serial dilution method; how it was run: as §1
Klebsiella pneumoniae [33] = experiment: Antibacterial activity against extended-spectrum beta-lactamase producing Klebsiella pneumoniae 14-17 after 18 to 24 hrs by two-fold serial dilution method; how it was run: as §1
[34] = system: Staphylococcus epidermidis; experiment: Antibacterial activity against methicillin-resistant Staphylococcus epidermidis 14-37 after 18 to 24 hrs by two-fold serial dilution method; how it was run: as §2

| SMILES | MIC (Klebsiella pneumoniae [1]) [mg/L] | MIC90 [2] [mg/L] | MIC (Pseudomonas aeruginosa [3]) [mg/L] | MIC (Pseudomonas aeruginosa [4]) [mg/L] | MIC (Enterococcus faecium [5]) [mg/L] | MIC (Staphylococcus aureus [6]) [mg/L] | MIC (Escherichia coli [7]) [mg/L] | MIC (Enterococcus faecium [8]) [mg/L] | MIC [9] [mg/L] | MIC (Klebsiella pneumoniae [10]) [mg/L] | MIC (Klebsiella pneumoniae [11]) [mg/L] | MIC (Staphylococcus aureus [12]) [mg/L] | MIC (Escherichia coli [13]) [mg/L] | MIC (Enterococcus faecium [14]) [mg/L] | MIC (Staphylococcus aureus [15]) [mg/L] | MIC (Escherichia coli [16]) [mg/L] | MIC (Streptococcus pneumoniae) [mg/L] | MIC (Staphylococcus aureus [17]) [mg/L] | MIC (Escherichia coli [18]) [mg/L] | MIC (Staphylococcus aureus [19]) [mg/L] | further results |
| --- | --- | --- | --- | --- | --- | --- | --- | --- | --- | --- | --- | --- | --- | --- | --- | --- | --- | --- | --- | --- | --- |
| CCO/N=C1/CN(c2c(F)cc3c(=O)c(C(=O)O)cn4c3c2OC[C@@H]4C)CC1(C)CNC1CC1 (stereo not given in full) | 64 (≈ 135 µM) | 2.76 (≈ 5.84 µM) | 64 (≈ 135 µM) | 64 (≈ 135 µM) | 16 (≈ 33.9 µM) | < 0.008 | 8 (≈ 16.9 µM) | 16 (≈ 33.9 µM) | 8 (≈ 16.9 µM) | 64 (≈ 135 µM) | > 128 | 4 (≈ 8.47 µM) | > 128 | 4 (≈ 8.47 µM) | 16 (≈ 33.9 µM) | > 128 | 0.25 (≈ 0.529 µM) | 0.03 (≈ 0.0635 µM) | 2 (≈ 4.23 µM) | 0.06 (≈ 0.127 µM) | MIC (Klebsiella pneumoniae [20]): 32 mg/L (≈ 67.7 µM); MIC (Pseudomonas aeruginosa [21]): 64 mg/L (≈ 135 µM); MIC [22]: 8 mg/L (≈ 16.9 µM); MIC (Pseudomonas aeruginosa [23]): 128 mg/L (≈ 271 µM); MIC (Pseudomonas aeruginosa [24]): 64 mg/L (≈ 135 µM); MIC (Klebsiella pneumoniae [25]): > 128 mg/L; MIC (Escherichia coli [26]): > 128 mg/L; MIC [27]: 8 mg/L (≈ 16.9 µM); MIC [28]: 32 mg/L (≈ 67.7 µM); MIC (Staphylococcus aureus [29]): 64 mg/L (≈ 135 µM); MIC (Enterococcus faecalis [30]): 1 mg/L (≈ 2.12 µM); MIC (Enterococcus faecalis [31]): 32 mg/L (≈ 67.7 µM); MIC (Klebsiella pneumoniae [32]): 32 mg/L (≈ 67.7 µM); MIC (Klebsiella pneumoniae [33]): 32 mg/L (≈ 67.7 µM); MIC [34]: 4 mg/L (≈ 8.47 µM) |
| CO/N=C1/CN(c2nc3c(cc2F)c(=O)c(C(=O)O)cn3-c2nc(N)c(F)cc2F)CC1(C)CNC1CC1 (stereo not given) | > 128 | 15.6 (≈ 29.4 µM) | 128 (≈ 241 µM) | 128 (≈ 241 µM) | 64 (≈ 120 µM) | 0.25 (≈ 0.47 µM) | 128 (≈ 241 µM) | 64 (≈ 120 µM) | 128 (≈ 241 µM) | > 128 | > 128 | 16 (≈ 30.1 µM) | > 128 | 128 (≈ 241 µM) | 32 (≈ 60.2 µM) | 128 (≈ 241 µM) | 4 (≈ 7.53 µM) | 16 (≈ 30.1 µM) | 16 (≈ 30.1 µM) | 8 (≈ 15.1 µM) | MIC (Klebsiella pneumoniae [20]): > 128 mg/L; MIC (Pseudomonas aeruginosa [21]): > 128 mg/L; MIC [22]: 32 mg/L (≈ 60.2 µM); MIC (Pseudomonas aeruginosa [23]): > 128 mg/L; MIC (Pseudomonas aeruginosa [24]): 128 mg/L (≈ 241 µM); MIC (Klebsiella pneumoniae [25]): > 128 mg/L; MIC (Escherichia coli [26]): > 128 mg/L; MIC [27]: 128 mg/L (≈ 241 µM); MIC [28]: 128 mg/L (≈ 241 µM); MIC (Staphylococcus aureus [29]): 32 mg/L (≈ 60.2 µM); MIC (Enterococcus faecalis [30]): 8 mg/L (≈ 15.1 µM); MIC (Enterococcus faecalis [31]): 128 mg/L (≈ 241 µM); MIC (Klebsiella pneumoniae [32]): > 128 mg/L; MIC (Klebsiella pneumoniae [33]): > 128 mg/L; MIC [34]: 64 mg/L (≈ 120 µM) |
